Test results: PMC6290999 (Journal of controlled release : official journal of the …, 2017)

How the values were obtained:
[1] = tested on: PLC cells; assay: Cell viability assay; assay type: cell-based, human; details: 0 to 40 μM ATRA; 24 h, 48 h, 72 h
In short: (§1)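 Seeded in 96-well plates at 3000 (HuH7) or 6000 (PLC) cells/well in DMEM or MEM with 10% FBS and cultured overnight. Treated with blank PLLA particles, free drug or drug-loaded PLLA particles; untreated control. MTT (5 mg/mL stock) added for 3 h, formazan dissolved in DMSO, absorbance read at 490 nm. Viability = OD sample/OD control × 100; IC50 calculated from inhibition rates.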

[2] = molecular target: T1, Pin1 (Homo sapiens, UniProt Q13526); assay: Pin1 and substrate expression in xenograft tumors; assay type: in vivo, BALB/c nu/nu mice; details: immunofluorescence staining, 3 weeks treatment
In short: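 Male nude mice carried subcutaneous hind-limb HuH7 xenografts (4 × 10⁶ cells) and were treated for three weeks. Frozen tumour sections (10 μm) fixed in acetone 10 min, permeabilised and blocked with 1% Triton X-100 plus 10% donkey serum for 40 min. Primary antibodies (PIN1, Ki67) applied 24 h at 4°C, secondary 1 h at room temperature, DAPI nuclear stain.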

[3] = under physiological conditions ref 41; cited from earlier work
[4] = tested on: HuH7 cells; assay: Cell viability assay; assay type: cell-based, human; details: 0 to 40 μM ATRA; 24 h, 48 h, 72 h
In short: as §1

[5] = tested on: normal human liver L-02 cells; assay: Cell viability assay; assay type: cell-based; details: even at 20 μM
[6] = Weight of mice in xenograft experiment; assay type: in vivo, BALB/c nu/nu mice; details: 3 weeks treatment
In short: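 Male BALB/c nu/nu mice bore subcutaneous hind-limb HuH7 xenografts (4 × 10⁶ cells) and were randomised at about 50 mm³. Groups received saline, free drug (ethanol diluted in corn oil), blank PLLA particles, slow-release pellet, or drug-loaded particles in saline. Dosing was i.p. at 15 mg/kg drug, twice weekly for three weeks. Body weight recorded weekly.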

[7] = tested on: shV–HuH7 cells; assay: Cell viability assay; assay type: cell-based, human; details: 20 μM, 72 h
[8] = tested on: shPin1–HuH7 cells; assay: Cell viability assay; assay type: cell-based, human; details: 20 μM
[9] = molecular target: T1, Pin1; assay: Western blotting of Pin1 and its substrates in HCC cells; assay type: cell-based; details: 72 h; for Pin1 expression: 20 μM ATRA
In short: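 PIN1-shRNA or scrambled-shRNA HuH7 and PLC lines were made by lentiviral transduction with 1 μg/mL puromycin selection. Lysates prepared in RIPA and quantified by BCA, run on SDS-PAGE and transferred to PVDF. Blocked in 5% milk, probed with anti-Pin1 (1:3000) then HRP secondary, detected by chemiluminescence; β-actin as loading control.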

[10] = tested on: shPin1–PLC cells; assay: Cell viability assay; assay type: cell-based, human; details: 20 μM; 24 h, 48 h, 72 h
In short: (§2)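 Stable lines made by lentiviral pLKO.1 shRNA (PIN1 or scrambled) produced in 293T with pVSVG, pREV and pMDL helpers. PLC cells were infected, selected with 1 μg/mL puromycin and checked by Western blot. Viability read by MTT: 3 h incubation, DMSO solubilisation, 490 nm, expressed as OD sample/OD control × 100.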

[11] = tested on: HuH7 cells; assay: Focus formation assay; assay type: cell-based, human; details: 72 h treatment, then 10~14 days; vs control cells
In short: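 HuH7 seeded at 500 or 2000 cells/well in 12- or 6-well plates, cultured overnight, then treated 72 h with blank PLLA particles, free drug or drug-loaded PLLA particles. Medium then replaced and cells grown 10~14 days. Fixed and stained with 0.5% methylene blue in methanol; colonies above 50 cells counted. Focus area given as % of untreated control; triplicates.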

[12] = tested on: HuH7 cells; assay: Cell cycle and apoptosis analysis; assay type: cell-based, human; details: 10 μM and 20 μM ATRA, 72 h
In short: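 HuH7 seeded at 0.9 × 10⁴ cells/cm², cultured overnight, then given blank PLLA particles (0.25 mg/mL), free drug (10 and 20 μM) or drug-loaded PLLA particles (10 and 20 μM drug) for 72 h; untreated cells as control. Trypsinised cells fixed in 70% ethanol (4°C, 2 h), stained with propidium iodide (30 min, 37°C, dark) using a kit, then analysed by flow cytometry.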

[13] = tested on: shV–PLC cells; assay: Cell viability assay; assay type: cell-based, human; details: 20 μM; 24 h, 48 h, 72 h
In short: as §2

T1 sequence (Q13526 whole entry): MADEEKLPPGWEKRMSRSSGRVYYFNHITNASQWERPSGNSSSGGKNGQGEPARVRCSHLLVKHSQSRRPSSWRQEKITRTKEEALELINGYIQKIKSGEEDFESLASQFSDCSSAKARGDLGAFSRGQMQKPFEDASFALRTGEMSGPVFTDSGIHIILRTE

CC1=C(/C=C/C(C)=C/C=C/C(C)=C/C(=O)O)C(C)(C)CCC1 [ATRA, all-trans retinoic acid]
Inhibition on PLC cell viability [1]: dose-dependent inhibition
Expression of Pin1 and Ki67 in tumors vs saline group [2]: did not induce obvious changes
Aqueous solubility [3]: 0.21 µM
Inhibition on HuH7 cell viability [4]: Dose-dependent inhibition
Inhibition on viability of L-02 cells [5]: no significant inhibition
Weights of mice vs saline group [6]: did not induce significant changes
Decrease of cell viability [7]: approximately 36%
Inhibition on cell viability ([7]; 24 h, 48 h): very significant (p < 0.001) time-dependent inhibition
Decrease of cell viability ([8]; 24 h and 48 h): did not decrease cell viability
Reduction of cell viability ([8]; 72 h): about 15%
Expression of Pin1 and its substrates (β-catenin, c-JUN, NF-κB, Cyclin D1, CDK2, CDK6) ([9]; HuH7 and PLC cells, 5-20 μM ATRA): obvious dose-dependent down-regulations
Pin1 expression ([9]; shPin1–HuH7 and shPin1–PLC cells): did not affect
Pin1 expression ([9]; shV–HuH7 and shV–PLC cells): significantly down-regulated
Decrease of cell viability [10]: did not decrease cell viability
Number and area of foci [11]: significant dose-dependent reductions
Apoptosis [12]: did not induce significant apoptosis
Proportion of cells in G0/G1 phase [12]: significantly increased
Proportion of cells in G2/M phase [12]: decreased
Inhibition on cell viability [13]: significant time-dependent inhibition
